Results reported in ChEMBL document CHEMBL4017538, “Vitamin D Analogues with a p-Hydroxyphenyl Group at the C25 Position: Crystal Structure of Vitamin D Receptor Ligand-Binding Domain Complexed with the Ligand Explains the Mechanism Underlying Full Antagonistic Action” (J Med Chem, 2017).
Activity calls are given as the source filed them. The calls are words filed in the database; no cut-off is given here.

Tests used:
[1] = molecular target: T1, Vitamin D3 receptor (Homo sapiens) (UniProt P11473); assay: Antagonist activity at human vitamin D receptor expressed in African green monkey COS7 cells assessed as inhibition of 1,25D3-induced transactivation after 16 hrs by dual luciferase reporter gene assay; type: cell-based
T1 sequence (whole entry): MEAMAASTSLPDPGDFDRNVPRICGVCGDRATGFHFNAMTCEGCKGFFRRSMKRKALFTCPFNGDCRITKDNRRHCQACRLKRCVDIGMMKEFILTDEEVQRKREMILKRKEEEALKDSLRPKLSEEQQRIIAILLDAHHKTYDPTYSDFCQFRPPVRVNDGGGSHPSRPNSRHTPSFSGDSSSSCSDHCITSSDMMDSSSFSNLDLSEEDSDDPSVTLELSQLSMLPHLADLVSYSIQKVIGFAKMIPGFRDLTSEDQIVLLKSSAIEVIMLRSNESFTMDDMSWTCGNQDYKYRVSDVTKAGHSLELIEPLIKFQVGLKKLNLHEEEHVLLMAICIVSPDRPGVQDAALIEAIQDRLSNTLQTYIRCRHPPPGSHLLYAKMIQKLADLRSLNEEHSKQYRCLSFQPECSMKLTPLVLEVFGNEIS
In short: (§1)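 Cells were co-transfected with full-length human VDR expression plasmid (pCMX-hVDR), a luciferase reporter carrying three copies of mouse osteopontin VDRE (SPPx3-TK-Luc), and a sea pansy luciferase internal control (pRL-CMV), then read by dual luciferase assay. Activity is scaled so that 10−8 M 1,25D3 equals 1 in Cos7 and 10−9 M 1,25D3 equals 1 in HEK293. Inhibition was tested in the presence of 1,25D3.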

Vitamin D3 receptor [2] = molecular target: T2, Vitamin D3 receptor (Homo sapiens, UniProt P11473); assay: Displacement of [3H]-1,25-(OH)2D3 from N-terminal GST-tagged human recombinant vitamin D receptor ligand binding domain expressed in Escherichia coli BL21 (DE3) pLys S after 16 hrs
T2 sequence (P11473 whole entry): T1 sequence (whole entry)

[3] = molecular target: T1, Vitamin D3 receptor (Homo sapiens); assay: Agonist activity at human vitamin D receptor expressed in African green monkey COS7 cells after 16 hrs by dual luciferase reporter gene assay; type: cell-based; in short: as §1
[4] = molecular target: T1, Vitamin D3 receptor (Homo sapiens); assay: Partial agonist activity at human vitamin D receptor expressed in HEK293 cells after 16 hrs by dual luciferase reporter gene assay; type: cell-based; in short: as §1
[5] = molecular target: T1, Vitamin D3 receptor (Homo sapiens); assay: Ratio of 1,25-(OH)2D3 IC50 to test compound IC50 for displacement of [3H]-1,25-(OH)2D3 from N-terminal GST-tagged human recombinant vitamin D receptor ligand binding domain expressed in Escherichia coli BL21 (DE3) pLys S after 16 hrs
[6] = molecular target: T1, Vitamin D3 receptor (Homo sapiens); assay: Antagonist activity at VP16-fused human vitamin D receptor in HEK293 cells assessed as inhibition of ligand-induced GAL4-fused SRC1 coactivator recruitment by dual luciferase assay; type: cell-based
[7] = molecular target: T1, Vitamin D3 receptor (Homo sapiens); assay: Antagonist activity at VP16-fused human vitamin D receptor in HEK293 cells assessed as inhibition of ligand-induced GAL4-fused RXRalpha recruitment by dual luciferase assay; type: cell-based
Vitamin D3 receptor [8] = molecular target: T2, Vitamin D3 receptor

Compound | antagonist activity (qualitative) [1] | IC50 (Vitamin D3 receptor [2]) [nM] | Activity [3] | Activity [4] | relative affinity (IC50 ref/IC50 test) [5] | inhibition [6] | inhibition [7] | IC50 (Vitamin D3 receptor [8]) [nM]
C=C1[C@H](O)CC(=C/C=C2\CCC[C@]3(C)[C@@H]([C@H](C)CCCC(=O)c4ccc(O)cc4)CC[C@@H]23)C[C@H]1O | Active | 84 |  | Active | 0.006 |  |  | 
C=C1[C@H](O)CC(=C/C=C2\CCC[C@]3(C)[C@@H]([C@H](C)[C@@H](CCCC)CCC(=O)c4ccc(O)cc4)CC[C@@H]23)C[C@H]1O |  | 20 | inactive |  | 0.028 | Active | inactive | 
C=C1[C@H](O)CC(=C/C=C2\CCC[C@]3(C)[C@@H]([C@H](C)CCCC(O)c4ccc(O)cc4)CC[C@@H]23)C[C@H]1O (stereo partly specified) | Active | 36 |  | Active | 0.0044 |  |  | 
C=C1[C@H](O)CC(=C/C=C2\CCC[C@]3(C)[C@@H]([C@H](C)CCCC(O)(c4ccc(O)cc4)c4ccc(O)cc4)CC[C@@H]23)C[C@H]1O |  | 520 | inactive |  | 0.00096 | Active | Active | 800

More lines, in order of falling IC50 (Vitamin D3 receptor [2]), values ahead:

antagonist activity (qualitative) [1] | IC50 (Vitamin D3 receptor [2]) [nM] | Activity [3] | Activity [4] | relative affinity (IC50 ref/IC50 test) [5] | inhibition [6] | inhibition [7] | IC50 (Vitamin D3 receptor [8]) [nM] | Compound
 | 130 | inactive |  | 0.0042 | Active | inactive | 400 | C=C1[C@H](O)CC(=C/C=C2\CCC[C@]3(C)[C@@H]([C@H](C)[C@@H](CCCC)CCC(O)(c4ccc(O)cc4)c4ccc(O)cc4)CC[C@@H]23)C[C@H]1O
 | 102 |  |  | 0.0049 |  |  |  | C=C1[C@H](O)CC(=C/C=C2\CCC[C@]3(C)[C@@H]([C@H](C)CCCC(OC)c4ccc(O)cc4)CC[C@@H]23)C[C@H]1O (stereo partly specified)
Active | 23 |  | Active | 0.031 |  |  |  | C=C1[C@H](O)CC(=C/C=C2\CCC[C@]3(C)[C@@H]([C@H](C)[C@@H](CCCC)CCC(OC)c4ccc(O)cc4)CC[C@@H]23)C[C@H]1O (stereo partly specified)
Dose-dependent effect | 17 | inactive | Active | 0.0094 |  |  |  | C=C1[C@H](O)CC(=C/C=C2\CCC[C@]3(C)[C@@H]([C@H](C)[C@@H](CCCC)CCC(O)c4ccc(O)cc4)CC[C@@H]23)C[C@H]1O (stereo partly specified)
